Measured values taken from publication PMC12429009 (The FASEB Journal, 2025).
Substitutions are numbered along the chain they refer to. Names and notes keep the numbering of the source. “Also recorded” adds a separate entry of the source.

B1: 14-3-3ζ E180A (natural protein, human, UniProt P63104 1-245, looked up)
chain: MDKNELVQKAKLAEQAERYDDMAACMKSVTEQGAELSNEERNLLSVAYKNVVGARRSSWRVVSSIEQKTEGAEKKQQMAREYREKIETELRDICNDVLSLLEKFLIPNASQAESKVFYLKMKGDYYRYLAEVAAGDDKKGIVDQSQQAYQEAFEISKKEMQPTHPIRLGLALNFSVFYYAILNSPEKACSLAKTAFDEAIAELDTLSEESYKDSTLIMQLLRDNLTLWTSDTQGDEAEAGEGGEN
B2: E131A (protein)
chain: B1 chain with E131A, A180E
modifications: left off: His6, end not stated, cleaved
B3: 14-3-3ζ E180AN173V (natural protein, human, UniProt P63104 1-245, looked up)
chain: B1 chain with N173V
B4: 14-3-3ζ D124A (natural protein, human, UniProt P63104 1-245, looked up)
chain: B1 chain with D124A, A180E
B5: R55A: 14‐3‐3ζ dimer interface mutant (protein)
chain: B1 chain with R55A, A180E
modifications: left off: His6, end not stated, cleaved
B6: Y82AN173V: 14‐3‐3ζ double mutant, monomer (protein)
chain: B1 chain with Y82A, N173V, A180E
modifications: left off: His6, end not stated, cleaved
B7: E180A: 14‐3‐3ζ amphipathic pocket mutant (protein)
chain: B1 chain
modifications: left off: His6, end not stated, cleaved
B8: 14-3-3ζ E131AN173V (natural protein, human, UniProt P63104 1-245, looked up)
chain: B1 chain with E131A, N173V, A180E
B9: E131AN173V: 14‐3‐3ζ double mutant (protein)
chain: B1 chain with E131A, N173V, A180E
modifications: left off: His6, end not stated, cleaved
B10: D124A (protein)
chain: B1 chain with D124A, A180E
modifications: left off: His6, end not stated, cleaved
B11: E131AE180A: 14‐3‐3ζ double mutant (protein, UniProt P63104 1-245, looked up, variant E131A E180A)
14-3-3 protein zeta/delta: B1 chain with E131A
B12: 14-3-3ζ F117AN173V (natural protein, human, UniProt P63104 1-245, looked up)
chain: B1 chain with F117A, N173V, A180E
B13: Y82A: 14‐3‐3ζ mutant, monomer, ATPase null mutant (protein)
chain: B1 chain with Y82A, A180E
modifications: left off: His6, end not stated, cleaved
B14: 14-3-3ζ N173V (natural protein, human, UniProt P63104 1-245, looked up)
chain: B1 chain with N173V, A180E
B15: N173V (protein)
chain: B1 chain with N173V, A180E
modifications: left off: His6, end not stated, cleaved
B16: F117AN173V (protein)
chain: B1 chain with F117A, N173V, A180E
modifications: left off: His6, end not stated, cleaved
B17: E180AN173V: 14‐3‐3ζ double mutant (protein)
chain: B1 chain with N173V
modifications: left off: His6, end not stated, cleaved
B18: 14-3-3ζ E131A (natural protein, human, UniProt P63104 1-245, looked up)
chain: B1 chain with E131A, A180E
B19: 14-3-3ζ R55A (natural protein, human, UniProt P63104 1-245, looked up)
chain: B1 chain with R55A, A180E

Key:
[1] = Oligomeric status by native PAGE; assay type: physicochemical; details: 15 μg protein, 10% native gel (legend: 12%), Coomassie blue
Procedure, shortened: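 Purified untagged 14‐3‐3ζ WT and mutant apoproteins (E. coli‐expressed, Ni‐NTA plus size exclusion, TEV‐cleaved), buffer‐exchanged into 50 mM Na‐HEPES pH 8.0, 150 mM NaCl, 10% glycerol, then run under nondenaturing conditions. Migration read as monomer or dimer.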

[2] = Gel filtration, Hiload 16/600 Superdex 200; assay type: physicochemical
Procedure, shortened: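 After His‐tag removal with TEV protease, untagged 14‐3‐3ζ WT or mutant protein from E. coli BL21 DE3 was run on the Superdex 200 column in 50 mM Tris/Cl pH 8.0, 400 mM NaCl, 10% glycerol. Peak fractions collected and elution profile recorded.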

[3] = system: 14‐3‐3; details: cited from earlier work
[4] = target: the molecule itself; assay: native gel or EMSA
[5] = system: 14‐3‐3ζ WT and mutant proteins; assay: ATPase activity; assay type: biochemical, human; details: 10 μM protein, 1 mM ATP, 37°C, 2 h; three independent experiments
[6] = system: FAM‐labeled peptides (mode2 phosphopeptide); assay: Peptide binding ability of 14‐3‐3ζ mutant proteins by fluorescence polarization; details: FP; FAM‐labeled peptide 62.5 nM, protein 8 to 0.0625 μM, 25°C, 30 min
Procedure, shortened: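 Untagged 14‑3‑3ζ mutants (E. coli BL21 DE3; Ni‑NTA, SEC, TEV cleavage) in 50 mM Na‑HEPES pH 8.0, 150 mM NaCl, 10% glycerol. Protein titrated 8 to 0.0625 μM against constant 62.5 nM N‑terminal FAM‑labeled phosphopeptide. Incubated 30 min at 25°C in the dark before anisotropy reading; K_D fitted.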

[7] = system: 14‐3‐3; details: ref 16 (Ramteke et al.); cited from earlier work
[8] = Thermal stability by nano‐DSF; assay type: physicochemical

| Molecule | migration on native PAGE / oligomeric state [1] | stoichiometry N [4] | ATPase activity (in words, compared with WT) [5] | also measured |
| --- | --- | --- | --- | --- |
| 14‐3‐3ζ WT: wild-type 14‐3‐3ζ protein expressed in E. coli | migrated as dimers |  |  | gel filtration elution volume [2]: 68 mL |
| Nc1ncnc2c1ncn2[C@@H]1O[C@H](COP(=O)(O)O)[C@@H](O)[C@H]1O [AMP] |  |  |  | binding to 14‐3‐3 alone [3]: Neither AMP nor the nonphospho ChREBP peptide alone can bind strongly to the 14‐3‐3; effect of AMP on 14‐3‐3‐ChREBP peptide complex [3]: stabilizes 14‐3‐3‐ChREBP peptide‐complex |
| B1 |  | 2 |  |  |
| B2 | migrated as dimers |  | made no difference to the ATPase activity |  |
| B3 |  | 2 |  |  |
| B4 |  | 2 |  |  |
| B5 | migrated as dimers |  |  | peptide binding of 14‐3‐3ζ mutant protein (in words) [6]: bind all peptides with the same affinity as the WT; ATPase activity (earlier study) [7]: reduction in ATP binding and hydrolysis; also recorded: ATPase defective mutant; also recorded: decrease in the ATPase activity |
| B6 | could be monomeric in nature |  | some ATPase activity (less than the WT) | ATPase activity as percentage of the N173V mutant [5]: 20%; reduction in ATPase activity compared with N173V [5]: 80% |
| B7 | migrated as dimers |  | made no difference to the ATPase activity |  |
| B8 |  | 2 |  |  |
| B9 | migrated as dimers |  |  |  |
| B10 | migrated as dimers |  | higher than that of the WT protein; also recorded: enhanced ATPase activity | peptide binding of 14‐3‐3ζ mutant protein (in words) [6]: defective in peptide binding; ATPase activity (earlier study) [7]: increase in ATPase activity |
| B11 |  |  | decreased dramatically |  |
| B12 |  | 2 |  |  |
| B13 | could be monomeric in nature |  | near background luminescence readings‐ it is practically an ATPase null mutant | peptide binding of 14‐3‐3ζ mutant protein (in words) [6]: bound the peptide with comparable affinity to the WT; also recorded: bind all peptides with the same affinity as the WT; gel filtration elution volume [2]: 74 mL |
| B14 |  | 2 |  |  |
| B15 | migrated as dimers |  | had increased ATPase activity and has more affinity for ATP; also recorded: enhanced ATPase activity | peptide binding of 14‐3‐3ζ mutant protein (in words) [6]: defective in peptide binding assays; also recorded: binds less well to the phosphopeptide ligands; thermal stability (in words) [8]: more stable than the D124A |
| B16 | migrated as dimers |  |  |  |
| B17 | migrated as dimers |  |  | thermal stability (in words) [8]: most unstable and prone to aggregation |
| B18 |  | 2 |  |  |
| B19 |  | 2 |  |  |
